What was measured:
L1210 = assay: Antiproliferative activity against murine L1210 cells; format: functional, cell-based; settings: Mus musculus
Summary of the method: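 Murine L1210 leukemia cells in Fischer's medium with 10% heat-inactivated horse serum; cells counted at 0, 24, 48, 72, 96 h with compound; growth rate from slope of semilog cell number vs time, as percent of control (doubling time 12 h). IC50 = concentration halving growth rate; average of two or three experiments.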

HFF = assay: Inhibition against human foreskin fibroblast (HFF) in a visual assay at time of plaque enumeration; format: functional, cell-based
Summary of the method: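 Stationary uninfected HFF cells, grown in MEM with 10% fetal bovine serum, inspected microscopically for cytotoxicity, scored visually when plaques were counted in the HCMV plaque assay.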

Human alphaherpesvirus 1 = assay: Antiviral activity against herpes simplex virus type 1 (HSV-1) by ELISA test; format: functional, organism-based
Summary of the method: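 BSC-1 cells (10 000/well) in MEM(E) plus 10% calf serum, incubated overnight at 37 °C, then drug in quadruplicate plus HSV-1 KOS at 100 pfu/well; 3 days at 37 °C; HRP-conjugated rabbit anti-HSV-1 antibody, TMB substrate, absorbance at 450 and 570 nm. Percent reduction versus virus-only control; IC50 by regression on log concentration.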

Human betaherpesvirus 5 = assay: Antiviral activity against human cytomegalovirus (HCMV) in plaque reduction assay; format: functional, organism-based
Summary of the method: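 HFF cells infected with roughly 100 pfu HCMV Towne per cm2; after adsorption, drug in growth medium at four to eight concentrations in duplicate wells; 7 days at 37 °C, crystal violet staining, microscopic plaque counts as percent reduction versus no-drug control. IC50 by regression on log concentration; average of duplicate experiments.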

KB = assay: Antiproliferative activity against KB cell; format: functional, cell-based; settings: Homo sapiens
Summary of the method: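 KB cells seeded at 3000-5000/well, compound added after overnight culture at 37 °C in quadruplicate at six to eight concentrations; 48 h incubation (about two population doublings) in CO2 incubator; ethanol fixation, 0.1% crystal violet stain, eluted dye read at 570 nm. IC50 from linear regression of percent inhibition against log concentration.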

SMILES	IC50 (L1210) [µM]	IC50 (Human alphaherpesvirus 1) [µM]	IC50 (Human betaherpesvirus 5) [µM]	IC50 (KB) [µM]	IC50 (HFF) [µM]
Cc1nsc2c1ncn2[C@H]1C[C@H](O)[C@@H](CO)O1	> 100	> 100	> 100	> 100	> 100
c1ccc(CSc2nc3cnsc3[nH]2)cc1	0.3	15	21	0.2	14
Cc1nsc2[nH]c(SCc3ccccc3)nc12	7	45	21	9	10
OC[C@H]1O[C@@H](n2c(SCc3ccccc3)nc3sncc32)C[C@@H]1O	2.2	15	3.2	3	2.1
CSc1nc2c(C)nsc2n1[C@H]1C[C@H](O)[C@@H](CO)O1	> 100	> 100	> 100	> 100	> 100
OC[C@H]1O[C@@H](n2c(SCc3ccccc3)nc3cnsc32)C[C@@H]1O	8	> 100	> 100	> 100	> 100
CSc1nc2c(C)nsc2[nH]1	13	60	18	60	26
Cc1nsc2[nH]cnc12	17	45	32	20	32
Cc1nsc2ncn([C@H]3C[C@H](O)[C@@H](CO)O3)c12	78	> 100	> 100	> 100	> 100
CSc1nc2cnsc2[nH]1	7	45	32	15	32
Cc1nsc2c1nc(SCc1ccccc1)n2[C@H]1C[C@H](O)[C@@H](CO)O1	> 100	> 100	> 100	> 100	> 100

The next lines start with results.

IC50 (L1210) [µM]	IC50 (Human alphaherpesvirus 1) [µM]	IC50 (Human betaherpesvirus 5) [µM]	IC50 (KB) [µM]	SMILES	IC50 (HFF) [µM]
> 100	100	> 100	> 100	CSc1nc2cnsc2n1[C@@H]1O[C@H](CO)[C@@H](O)[C@@H]1O	> 100
> 100	> 100	> 100	> 100	CSc1nc2cnsc2n1[C@@H]1O[C@H](CO)[C@@H](O)[C@H]1O	> 100
> 100	> 100	> 100	> 100	Cc1nsc2c1ncn2[C@@H]1O[C@H](CO)[C@@H](O)[C@@H]1O	> 100
> 100	> 100	> 100	> 100	CSc1nc2c(C)nsc2n1[C@@H]1O[C@H](CO)[C@@H](O)[C@H]1O	> 100
> 100	> 100	> 100	> 100	OC[C@H]1OC(n2c(SCc3ccccc3)nc3cnsc32)[C@@H](O)[C@@H]1O (stereo not given in full)	> 100
10	> 100	> 100	90	Cc1nsc2c1ncn2[C@@H]1O[C@H](CO)[C@@H](O)[C@H]1O	150
> 100	> 100	> 100	> 100	CSc1nc2cnsc2n1[C@H]1C[C@H](O)[C@@H](CO)O1	> 100
1.5	> 100	3.2	3	OC[C@H]1OC(n2c(SCc3ccccc3)nc3sncc32)[C@@H](O)[C@@H]1O (stereo not given in full)	2.1
20	10	22	6	CSc1nc2sncc2n1[C@H]1C[C@H](O)[C@@H](CO)O1	15
> 100	> 100	> 100	> 100	CSc1nc2c(C)nsc2n1[C@@H]1O[C@H](CO)[C@@H](O)[C@@H]1O	> 100
> 100	> 100	> 100	> 100	Cc1nsc2c1nc(SCc1ccccc1)n2[C@@H]1O[C@H](CO)[C@@H](O)[C@H]1O	> 100
33	60	32	30	CSc1nc2snc(C)c2n1[C@H]1C[C@H](O)[C@@H](CO)O1	32
100	70	32	> 100	Cc1nsc2ncn(C3O[C@H](CO)[C@@H](O)[C@H]3O)c12 (stereo not given in full)	32
> 100	> 100	> 100	> 100	Cc1nsc2c1nc(SCc1ccccc1)n2[C@@H]1O[C@H](CO)[C@@H](O)[C@@H]1O	> 100
11	25	32	15	CSc1nc2sncc2n1[C@@H]1O[C@H](CO)[C@@H](O)[C@@H]1O	21
8.6	20	32	15	CSc1nc2sncc2n1[C@@H]1O[C@H](CO)[C@@H](O)[C@H]1O	21
